Measurements as given in ChEMBL document CHEMBL1649351, “Synthesis, in vitro antimicrobial and in vivo antitumor evaluation of novel pyrimidoquinolines and its nucleoside derivatives” (Eur J Med Chem, 2011).

How the values were obtained:
Bacillus subtilis = experiment: Antibacterial activity against Bacillus subtilis at 50 mg/disk after 24 to 28 hrs by agar disk diffusion method; format: functional
Lactococcus lactis = experiment: Antibacterial activity against Streptococcus lactis at 50 mg/disk after 24 to 28 hrs by agar disk diffusion method; format: functional
Escherichia coli = experiment: Antibacterial activity against Escherichia coli at 50 mg/disk after 24 to 28 hrs by agar disk diffusion method; format: functional
Pseudomonas aeruginosa = experiment: Antibacterial activity against Pseudomonas aeruginosa at 50 mg/disk after 24 to 28 hrs by agar disk diffusion method; format: functional
Candida albicans = experiment: Antifungal activity against Candida albicans at 50 mg/disk after 5 days by agar disk diffusion method; format: functional
Nakaseomyces glabratus = experiment: Antifungal activity against Candida glabrata at 50 mg/disk after 5 days by agar disk diffusion method; format: functional
HepG2 [1] = experiment: Antitumor activity against human HepG2 cells xenografted in Swiss albino mouse assessed as increase of mouse survival at 10 ug/kg, ip for 10 days (reference value: 22 +/- 1.90 day); format: functional
HepG2 [2] = experiment: Antitumor activity against human HepG2 cells xenografted in Swiss albino mouse assessed as increase mouse life span at 10 ug/kg, ip for 10 days relative to control; format: functional
HeLa [3] = experiment: Antitumor activity against human HeLa cells xenografted in Swiss albino mouse assessed as increase of mouse survival at 10 ug/kg, ip for 10 days (reference value: 22 +/- 1.90 day); format: functional
HeLa [4] = experiment: Antitumor activity against human HeLa cells xenografted in Swiss albino mouse assessed as increase mouse life span at 10 ug/kg, ip for 10 days relative to control; format: functional
Mus musculus [5] = experiment: Acute toxicity in human HepG2 cells xenografted ip dosed Swiss albino mouse assessed as mortality measured up to 2 weeks; format: organism-based; settings: in vivo, 336 h
Outline: (§1)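 Adult Swiss albino mice were fasted 12 h and randomised into groups of 10. Each group got one i.p. dose from a graded series, given at 1 ml/kg body weight; controls got vehicle alone. Food and water were returned right after dosing. Mortality was followed for up to two weeks, and LD50 was taken as the dose giving 50% mortality.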

Mus musculus [6] = experiment: Acute toxicity in human HeLa cells xenografted ip dosed Swiss albino mouse assessed as mortality measured up to 2 weeks; format: organism-based; settings: in vivo, 336 h; outline: as §1

Structure (SMILES) | diameter of the inhibition zone (DIZ) (Bacillus subtilis) | diameter of the inhibition zone (DIZ) (Lactococcus lactis) | diameter of the inhibition zone (DIZ) (Escherichia coli) | diameter of the inhibition zone (DIZ) (Pseudomonas aeruginosa) | diameter of the inhibition zone (DIZ) (Candida albicans) | diameter of the inhibition zone (DIZ) (Nakaseomyces glabratus) | Survival (HepG2 [1]) | Activity (HepG2 [2]) | Survival (HeLa [3]) | Activity (HeLa [4]) | LD50 (Mus musculus [5]) | LD50 (Mus musculus [6])
CC1(C)CC(=O)C2=C(C1)Nc1nc(NN)[nH]c(=O)c1C2c1ccc([N+](=O)[O-])cc1 (stereo not given) | 15 mm | 15 mm | 15 mm | 15 mm | 9 mm | 8 mm | 28 days | 31% | 29 days | 38% | 0.089 mg/kg | 0.1 mg/kg
CC1(C)CC(=O)C2=C(C1)Nc1nc(Nn3c(=O)c4cc5c(=O)n(Nc6nc7c(c(=O)[nH]6)C(c6ccc([N+](=O)[O-])cc6)C6=C(CC(C)(C)CC6=O)N7)c(=O)c5cc4c3=O)[nH]c(=O)c1C2c1ccc([N+](=O)[O-])cc1 (stereo not given) | 22 mm | 25 mm | 23 mm | 22 mm | 13 mm | 12 mm | 38 days | 58% | 29 days | 53% | 0.099 mg/kg | 0.099 mg/kg
CC1(C)CC(=O)C2=C(C1)Nc1nc(N)[nH]c(=O)c1C2c1ccc([N+](=O)[O-])cc1 (stereo not given) | 25 mm | 20 mm | 27 mm | 23 mm | 9 mm | 9 mm | 35 days | 49% | 31 days | 50% | 0.095 mg/kg | 0.09 mg/kg
CSc1nc2c(c(=O)n1C)C(c1ccc([N+](=O)[O-])cc1)C1=C(CC(C)(C)CC1Cl)N2 (stereo not given) | 14 mm | 13 mm | 15 mm | 14 mm | 10 mm | 9 mm | 33 days | 48% | 31 days | 45% | 0.1 mg/kg | 0.103 mg/kg
CC1(C)CC(=O)C2=C(C1)Nc1nc(N/N=C\c3ccc(Cl)cc3)[nH]c(=O)c1C2c1ccc([N+](=O)[O-])cc1 (stereo not given) | 16 mm | 17 mm | 18 mm | 17 mm | 7 mm | 6 mm | 37 days | 53% | 32 days | 50% | 0.096 mg/kg | 0.09 mg/kg
